In ChEMBL document CHEMBL1147245, “Chemistry of renieramycins. Part 3.(1) isolation and structure of stabilized renieramycin type derivatives possessing antitumor activity from Thai sponge Xestospongia species, pretreated with potassium cyanide” (J Nat Prod, 2003) one finds IC50 data, which are given here for five compounds.

Format in all cases: functional, cell-based
Assay [1] has as its system NCI-H460. Description: Cytotoxicity against human NCI-H460 cells after 4 days. As to conditions: NCI-H460, 96 h.
For assay [2], the system named is HCT-116. Description: Cytotoxicity against human HCT116 cells after 4 days. As to conditions: HCT-116, 96 h. In short, it runs like this:
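HCT116 cells seeded as single-cell suspension at 2×10^3 cells/well onto serially diluted compounds, cultured 4 days; growth read with a cell counting kit. IC50 taken as concentration giving 50% growth inhibition relative to untreated control.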

Assay [3] deals with DLD-1. Description: Cytotoxicity against human DLD1 cells after 4 days. As to conditions: DLD-1, 96 h.
Assay [4] has as its system QG-56. Description: Cytotoxicity against human QG56 cells after 4 days. The settings on record: QG-56, 96 h.

By IC50 is commonly meant the point on the concentration scale where inhibition reaches its midpoint. A low value points to greater potency. As for `COc1cc2c(cc1O)CCN[C@]21CS[C@@H]2c3c(OC(C)=O)c(C)c4c(c3[C@H](COC1=O)N1[C@@H]2[C@H]2c3c(cc(C)c(OC)c3O)C[C@@H]([C@@H]1C#N)N2C)OCO4` [ECTEINASCIDIN 770], the IC50 in assay [1] worked out at 0.64 nM; in assay [2] it was 1.2 nM; in assay [3] it was 2.4 nM; in assay [4], 3.9 nM.
The corresponding values for `C/C=C(/C)C(=O)OC[C@H]1C2=C(C[C@H]3[C@H]4C5=C(C[C@@H]([C@H](C#N)N13)N4C)C(=O)C(C)=C(OC)C5=O)C(=O)C(C)=C(OC)C2=O` [RENIERAMYCIN M] are 5.9 nM, 7.9 nM, 9.6 nM and 19 nM.
As to `C/C=C(/C)C(=O)OC[C@H]1C2=C(C[C@H]3[C@H]4c5c(O)c(OC)c(C)c(O)c5[C@H](O)[C@@H]([C@H](C#N)N13)N4C)C(=O)C(C)=C(OC)C2=O` [RENIERAMYCIN N], the IC50 stood at 6.7 nM in assay [1], 5.6 nM in assay [2], 5.7 nM in assay [3] and 11 nM in assay [4].
For `C/C=C(/C)C(=O)OC[C@H]1C2=C(C[C@H]3[C@H]4C5=C(C(=O)C(C)=C(OC)C5=O)[C@H](O)[C@@H]([C@H](C#N)N13)N4C)C(=O)C(C)=C(OC)C2=O` [RENIERAMYCIN O], the IC50 was 28 nM in assay [2] and 40 nM in assay [4].
In the case of `COC1=C(C)C(=O)C2=C(C1=O)[C@@H]1[C@@H]3CC4=C(C(=O)C(OC)=C(C)C4=O)[C@H](CNC(=O)C(C)=O)N3[C@@H](C#N)[C@H](C2)N1C` [SAFRAMYCIN A], the IC50 in assay [1] was determined as 2.1 nM; in assay [2], 0.4 nM; in assay [3], 0.6 nM; in assay [4], 5.5 nM.
